From ChEMBL document CHEMBL6134796, “Development and Evaluation of Indole-Based Phospholipase D Inhibitors for Lung Cancer Immunotherapy” (J Med Chem, 2025) come the findings set out here.

The source made the active and inactive calls. No cut-off for these calls is given here.

Assay [1] in a line: Inhibition of PLD in human A549 cells measured after 1 hr by amplex red phospholipase D assay. The assay is classed as cell-based.
Assay [2] concerns A549. Description: Inhibition of PLD1 L425A mutant (unknown origin) overexpressed in human A549 cells. Type of assay: cell-based. The gist of the method: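 A549 cells transfected with wild-type PLD1, PLD1 mutants (L425A, F614A, F789A) or PLD2, then compound-treated. PLD activity measured as [3H]phosphatidylbutanol formed in the presence of 1-butanol after [3H]myristic acid labeling, expressed as % of total lipid cpm. At least three independent experiments.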

Assay [3] can be described thus: Cytotoxicity against human HCC15 cells assessed as inhibition of cell growth incubated for 48 hrs by WST-1 assay. Type of assay: functional, cell-based. Conditions: HCC15, 48 h. The gist of the method: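 WST-1 viability assay. Cells seeded at 5 × 10^3 per well and incubated 24 h at 37 °C, then exposed to drug for 48 h. Absorbance read at 450 nm, in triplicate. IC50 taken as the concentration giving 50% growth inhibition versus control.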

The test system of assay [4] is A549. Description: Inhibition of colony formation in human A549 cells incubated for 48 hrs by crystal violet staining based analysis. Type of assay: functional, cell-based. Summed up:
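A549 cells seeded at 500 to 1,000 per well; compound added 48 h after seeding, then 48 h further incubation; medium changed every 3 days, kept 10 days total; fixed in 4% PFA 20 min, crystal violet 30 min; colonies counted by image analysis.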

For assay [5], the target named is T1, Phospholipase D1 (Mus musculus) (UniProt Q9Z280).
T1 sequence (whole entry): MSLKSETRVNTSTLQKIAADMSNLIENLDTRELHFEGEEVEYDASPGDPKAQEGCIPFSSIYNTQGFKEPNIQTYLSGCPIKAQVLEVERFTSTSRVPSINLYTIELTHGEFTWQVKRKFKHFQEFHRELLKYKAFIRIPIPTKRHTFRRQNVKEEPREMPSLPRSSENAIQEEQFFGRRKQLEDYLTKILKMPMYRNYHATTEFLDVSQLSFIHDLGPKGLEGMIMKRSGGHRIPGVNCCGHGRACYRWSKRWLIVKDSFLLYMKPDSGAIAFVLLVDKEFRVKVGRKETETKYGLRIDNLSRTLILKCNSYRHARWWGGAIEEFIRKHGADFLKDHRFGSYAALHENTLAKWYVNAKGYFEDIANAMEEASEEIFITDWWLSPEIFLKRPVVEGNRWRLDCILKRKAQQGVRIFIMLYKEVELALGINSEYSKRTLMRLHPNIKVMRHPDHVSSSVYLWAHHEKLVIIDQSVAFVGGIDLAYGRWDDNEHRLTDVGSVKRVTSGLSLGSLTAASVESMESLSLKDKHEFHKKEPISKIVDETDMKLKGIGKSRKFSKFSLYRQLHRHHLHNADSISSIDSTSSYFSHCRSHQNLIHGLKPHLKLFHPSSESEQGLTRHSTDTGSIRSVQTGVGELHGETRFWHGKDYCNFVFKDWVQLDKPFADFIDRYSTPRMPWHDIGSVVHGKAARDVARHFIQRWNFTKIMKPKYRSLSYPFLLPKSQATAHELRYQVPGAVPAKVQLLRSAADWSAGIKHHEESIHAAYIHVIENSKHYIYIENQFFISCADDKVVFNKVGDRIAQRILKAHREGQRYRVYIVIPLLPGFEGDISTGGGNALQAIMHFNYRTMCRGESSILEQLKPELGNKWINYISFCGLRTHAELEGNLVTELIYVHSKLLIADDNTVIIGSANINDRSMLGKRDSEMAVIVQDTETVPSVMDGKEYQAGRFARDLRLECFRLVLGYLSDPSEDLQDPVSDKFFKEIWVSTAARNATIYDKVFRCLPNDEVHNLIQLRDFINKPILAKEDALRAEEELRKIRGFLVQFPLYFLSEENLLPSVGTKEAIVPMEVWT
Description: In vivo inhibition of PLD1 in male C57BL/6 mouse allografted with mouse Lewis lung carcinoma cell line assessed as reduction in CD47 expression at 10 mg/kg, po by immunofluorescence analysis. Type of assay: functional, organism-based.

For a further assay, the system named is Mus musculus. Description: In vivo inhibition of KRAS activation in male C57BL/6 mouse allografted with mouse Lewis lung carcinoma cell line assessed as decrease in IKBalpha phosphorylation at 10 mg/kg, po. The assay is classed as functional, organism-based.
The target of assay [6] is T1, Phospholipase D1 (Mus musculus). Description: In vivo inhibition of PLD1 in male C57BL/6 mouse allografted with mouse Lewis lung carcinoma cell line assessed as increase in CD80+ pro-inflammatory M1 macrophage population at 10 mg/kg, po by immunofluorescence analysis. The assay is classed as functional, organism-based. Summed up: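 Same LLC syngeneic C57BL/6 model, 10 mg/kg PO every other day for 3 weeks. Tumor tissues were stained by immunofluorescence for CD80+ and CD163+ cells, CD8+ T cells, and CD4+/IL-17+ and Treg populations. Nuclei were counterstained with 1 μM Hoechst 33342 and imaged by confocal microscopy.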

For the compound `O=C(CCc1c[nH]c2ccccc12)Nc1cc(C(F)(F)F)cc(C(F)(F)F)c1`, the values for the 50% inhibitory concentration (IC50) in assay [1] and in assay [3] were 1.97 µM and 21.4 µM, respectively. Moreover, the inhibition entry (in the assay with A549 [2]; with A549 [4]; in assay [5]; in the assay on Mus musculus; in assay [6]) was “Active” each time.
